Compound activity from PubChem.
The list is not random: actives were taken first. Their share in the collection is about 2.2%.
Runt-CBFb FRET: inhibitors of human RUNX1 Runt domain binding to CBFb | Q01196+Q13951 | Cerulean-Runt/Venus-CBFb FRET ratio 530/480, 1 h | inhibition, % at 20 µM | 0.46% of 220,000 active;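 active = inhibition over about 50% at 20 µM in the single-dose screen, limit read from the data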;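 also: 0% = DMSO wells and 100% = excess unlabeled CBFb competitor control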
Target sequence (Q01196 whole entry, looked up, the tested form may be a part): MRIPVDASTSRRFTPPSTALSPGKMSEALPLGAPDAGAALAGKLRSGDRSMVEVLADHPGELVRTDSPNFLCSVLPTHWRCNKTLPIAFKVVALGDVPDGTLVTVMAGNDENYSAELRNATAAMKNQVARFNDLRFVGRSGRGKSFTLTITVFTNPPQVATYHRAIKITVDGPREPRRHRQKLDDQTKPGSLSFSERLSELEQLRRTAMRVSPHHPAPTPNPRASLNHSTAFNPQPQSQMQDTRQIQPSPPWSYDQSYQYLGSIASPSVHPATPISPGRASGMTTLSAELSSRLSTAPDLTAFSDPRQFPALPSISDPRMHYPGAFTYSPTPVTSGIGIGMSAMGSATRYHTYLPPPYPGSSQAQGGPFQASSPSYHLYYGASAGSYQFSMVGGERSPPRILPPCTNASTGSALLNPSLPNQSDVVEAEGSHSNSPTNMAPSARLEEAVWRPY
Target sequence (Q13951 whole entry, looked up, the tested form may be a part): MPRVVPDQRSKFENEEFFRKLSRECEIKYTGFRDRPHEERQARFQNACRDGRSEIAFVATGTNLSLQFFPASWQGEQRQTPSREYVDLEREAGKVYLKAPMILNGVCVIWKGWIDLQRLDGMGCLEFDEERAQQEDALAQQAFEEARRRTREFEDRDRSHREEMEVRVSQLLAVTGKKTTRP
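test system = Cerulean-Runt domain fusion protein, energy donor | probe or stimulus = Venus-CBFb binding partner, 100 nM | incubation = two 1 h room-temperature incubations shielded from light | detection = fluorescence energy transfer, 422 nm excitation, 530/480 nm emission | measure = loss of energy transfer signal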
Hck-Nef inh: human Hck-Nef kinase inhibition; P08631; Recombinant Hck-YEEI plus Nef, Z-Lyte FRET kinase assay; inhibition, % at 20 µM; 0.68% of 220,000 active; AID 463187;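 active = Hck-Nef kinase inhibition above about 50%, limit read from the data; inactive = inhibition below that limit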;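 also: 0% = DMSO with Hck plus Nef and 100% = Hck alone without Nef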
Runt-SMMHC FRET: inhibitors of human RUNX1 Runt domain binding to CBFb-SMMHC; AID 1434; inhibition, % at 20 µM; Cerulean-Runt/Venus-CBFb-SMMHC FRET ratio 530/480, 1 h; 0.74% of 220,000 active; Q01196+Q13951;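 active = mean inhibition across duplicate retests at 20 µM reaching about 50%, limit read from the data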;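 also: 0% = DMSO wells and 100% = wells with excess untagged CBFb-SMMHC; inhibitors lower the FRET ratio by blocking Runt binding to CBFb-SMMHC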
RanGTP-Imp inh: inhibitors of RanGTP-importin-beta interaction, primary screen, biochemical, FRET, CFP-Ran, YFP-importin-beta, homogeneous | cell-free CFP-Ran/YFP-importin-beta FRET ratio | inhibition, % (test concentration not listed) | 1.1% of 300,000 active | AID 2216;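 active = more than half of the replicate wells show a fall in the fluorescence ratio signal beyond about 16%, limit read from the data, passing the limit was not always enough; inconclusive = exactly half of the replicate wells pass the set limit; inactive = fewer than half of replicates pass the limit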;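 also: 0% = DMSO wells and 100% = Ran loaded with GDP instead of GTP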
PERK inhibitor: inhibitors of human PERK kinase; Q9NZJ5; AID 1416; inhibition, % at 5.6 µM; CHO PERK-DD fusion, SEAP luminescence translation reporter; 0.17% of 220,000 active;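 active = inhibition above the mean inhibition of all tested compounds plus 3 SD, set separately per screening campaign, cut at about 2.9% in these data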;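 also: PERK kinase domain activated by AP20187 dimerizer at 100 nM; 0% = DMSO with dimerizer and 100% = rapamycin at 8.4 µM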
eIF4E 4G PPI: blocks eIF4E binding to eIF4G; inhibition, % at 21.7 µM; TR-FRET eIF4E-eIF4GI(517-606) binding, 2 h; AID 782; 0.37% of 220,000 active; P63073+Q04637;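 active = inhibition above about 30%, limit read from the data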;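 also: 0% = full FRET control wells and 100% = background wells lacking eIF4GI fragment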
Active calls of the source: *; ? = inconclusive; / = no result shown.

SMILES | Runt-CBFb FRET | Hck-Nef inh | Runt-SMMHC FRET | RanGTP-Imp inh | PERK inhibitor | eIF4E 4G PPI
O=c1cc(N2CCc3ccccc32)[nH]c(=O)n1-c1ccc(Br)cc1 | 7 | 0 | 7 | -7 | 0 | 0
O=C(OCC(=O)N1CCC(Cc2ccccc2)CC1)c1ccccc1 | -2 | 5 | -3 | 3 | 0 | 1
O=C(NNc1nc2ccccc2s1)C1CC1 | 1 | 2 | 1 | -3 | 3.6* | -5
CCOc1ccc(NC(=O)CSc2nnc(CNC(=O)c3cccs3)o2)cc1 | / | / | / | 3 | / | /
Cc1csc2nc(CNC(=O)CCC(=O)O)cn12 | 0 | -5 | 1 | -9 | 3.4* | -1
COc1ccccc1N(C)S(=O)(=O)c1ccc(Cl)c(C(=O)Nc2cccc(C)n2)c1 | / | / | / | 8 | / | /
CCN(c1cccc(C)c1)S(=O)(=O)c1ccc(-n2cccn2)cc1 | / | / | / | 2 | / | /
COc1ccc(C(=O)NC(=O)NC2(C(Cl)(Cl)Cl)OCCO2)cc1 | 3 | -9 | -1 | 4 | 1 | -1
Cc1ccc(S(=O)(=O)Nc2ccc(O)c(S(=O)(=O)c3ccc(C)cc3)c2)cc1 | / | / | / | 0 | / | /
Cc1cc(C)n2nc(C(=O)OCC(=O)c3cc(C)n(CC4CCCO4)c3C)nc2n1 (stereo not drawn) | 1 | 17 | -1 | 0 | 1 | -5
CCOC(=O)N1CCC(NC(=O)c2cc3cc4cc(OC)ccc4nc3o2)CC1 | -4 | 2 | 2 | 21* | 0 | 12
COCCNC(=O)C(C#N)c1nc2ccccc2nc1N1CCCCCC1 (stereo not drawn) | 44 | 1 | 51* | 72* | -1 | 6
O=C(COc1ccc(Br)cc1)N(Cc1cccs1)C1CCS(=O)(=O)C1 (stereo not drawn) | / | / | / | 18* | / | /
COC(=O)c1c(NC(=O)C(C)C)sc2c1CCN(Cc1ccccc1)C2 | / | / | / | 54* | / | /
Cc1cc(=O)oc2cc(OC(=O)c3nn(C(C)C)c(=O)c4ccccc34)ccc12 | 42 | 19 | 90* | 2 | 1 | 26
COc1ccc(C(=O)Nc2nncs2)cc1S(=O)(=O)N1CCOCC1 | / | / | / | 2 | / | /
COc1ccc2nc3cccc(OC)c3nc2c1 | -6 | 3 | -34 | -10 | 0 | 4
O=C(O)C1C2C=CC(C2)C1C(=O)NCCCN1CCOCC1 (stereo not drawn) | 1 | 0 | -1 | 0 | 3.0* | -1
COc1cc2c(cc1OC)CN(C(=O)CNC(=O)c1ccc(OC(F)F)cc1)CC2 | / | / | / | 1 | / | /
O=C(Cn1c2ccccc2c(=O)c2ccccc21)Nc1cccc(F)c1 | 76* | 10 | 63* | 60* | 0 | -4
O=c1cc(N2CCOCC2)[nH]c(=O)n1-c1ccc(Cl)cc1 | 0 | 0 | 1 | 11 | 1 | 0
COC(=O)C1=CN(CC2CCCO2)C=C(C(=O)OC)C1c1ccsc1 (stereo not drawn) | 88* | 49 | 134* | 11 | -1 | 2
CCC(=O)Nc1sc2c(c1C(=O)OC)CCN(Cc1ccccc1)C2 | / | / | / | 92* | / | /
Cc1cccn2c(=O)c3cc(S(=O)(=O)c4ccccc4)c(=N)n(CC4CCCO4)c3nc12 (stereo not drawn) | 12 | 25 | 81* | 158* | 1 | 0
COc1ccc(C(=O)NCCNc2nc3ccc(C)cc3cc2C#N)cc1OC | / | / | / | 77* | / | /
SMILES | Runt-CBFb FRET | Hck-Nef inh | Runt-SMMHC FRET | RanGTP-Imp inh | PERK inhibitor | eIF4E 4G PPI
Oc1ccccc1-c1cc(C(F)(F)C(F)F)nc(-c2ccccc2)n1 | -2 | 2 | -2 | 1 | 3.0* | 0
Cc1cc(=O)oc2cc(OCC(=O)OCC(=O)Nc3ccccc3F)ccc12 | 2 | 25 | -2 | 0 | 1 | 0
Cc1ccc(-n2c(-c3nn(C)cc3Cl)n[nH]c2=S)cc1 | 6 | 6 | 5 | -3 | 1 | 13
C/C(=N\NC(=O)c1ccc([N+](=O)[O-])cc1)c1cc2ccccc2oc1=O | 0 | 0 | 4 | 2 | 1 | 4
CCN(CC)c1ccc2cc(-c3nc4ccccc4[nH]3)c(=O)oc2c1 | 19 | -9 | 79* | 129* | 0 | -24
Cc1ccc(S(=O)(=O)Nc2c(C)n(C)n(-c3ccccc3)c2=O)cc1C(=O)NCc1ccccn1 | 0 | 2 | 2 | 1 | 2 | 84*
CCOC(=O)C1[C@H]2C(=O)N(CCCOC)C[C@]23C=C[C@H]1O3 (stereo partly drawn) | -2 | -1 | -3 | 0 | 1 | 0
COc1cc2cc(C(c3nnnn3C3CCCC3)N(C)C3CCCCC3)c(=O)[nH]c2cc1OC (stereo not drawn) | 4 | 1 | -2 | 6 | 0 | 30*
O=C(NCc1ccc(Cl)cc1)C1CCC(CNc2c(N3CCCCC3)c(=O)c2=O)CC1 (stereo not drawn) | -2 | -1 | 2 | ? | 1 | 0
